From ChEMBL document CHEMBL1151950, “Antioxidant phenylethanoid glycosides and a neolignan from Jacaranda caucana” (J Nat Prod, 2009) come the findings set out here.

In general, EC50 refers to the concentration that produces a half-maximal response.

A short description of test [1]: DPPH radical scavenging activity assessed as ratio of antioxidant concentration to drug level causing 50% decrease in DPPH level at steady state by microplate assay. Background: DPPH is a stable violet radical that fades when it is reduced.
The nature of test [2]: Antioxidant activity assessed as protection against peroxyl radical-induced alkaline phosphatase activity loss by microplate assay. Type of test: functional. In outline: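 Pure compounds were tested in the microplate alkaline phosphatase (ALP) oxidation-protection assay. The reported value is EC50, the antioxidant concentration that protects ALP by 50% from peroxyl radical-induced loss of activity.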

The structures appear in SMILES notation.

Take `C[C@@H]1O[C@@H](O[C@@H]2[C@@H](O)[C@H](OCCc3ccc(O)c(O)c3)O[C@H](COC(=O)C[C@]3(O)CC[C@@H](O)CC3)[C@H]2OC(=O)/C=C/c2ccc(O)c(O)c2)[C@H](O)[C@H](O)[C@H]1O`: the Ratio in test [1] was 0.098. Besides, the EC50 in test [2] worked out at 1270 nM.
In the same order, the values of `C[C@@H]1O[C@@H](O[C@@H]2[C@@H](O)[C@H](OCCc3ccc(O)c(O)c3)O[C@H](COC(=O)CC3(O)CCC(=O)CC3)[C@H]2OC(=O)/C=C/c2ccc(O)c(O)c2)[C@H](O)[C@H](O)[C@H]1O` are 0.079 and 1270 nM.
For `COc1cc([C@H]2Oc3c(OC)cc([C@@H](O)[C@@H](O)CO)cc3[C@@H]2CO)ccc1O[C@@H]1O[C@@H](C)[C@H](O)[C@@H](O)[C@H]1O` the same measures were 1.84 and 9070 nM.
For `C[C@@H]1O[C@@H](O[C@@H]2[C@@H](O)[C@H](OCCc3ccc(O)c(O)c3)O[C@H](CO)[C@H]2OC(=O)/C=C/c2ccc(O)c(O)c2)[C@H](O)[C@H](O)[C@H]1O` [ACETOSIDE] the same measures were 0.078 and 1040 nM.
For `C[C@@H]1O[C@@H](O[C@@H]2[C@@H](O)[C@H](OCCc3ccc(O)c(O)c3)O[C@H](COC(=O)/C=C/c3ccc(O)c(O)c3)[C@H]2O)[C@H](O)[C@H](O)[C@H]1O` [ISOACTEOSIDE], in test [1], the Ratio was 0.07. In addition, in test [2], the EC50 came to 1200 nM.
In the same order, the values of `COc1ccc(CCO[C@@H]2O[C@H](CO)[C@@H](OC(=O)/C=C/c3ccc(O)c(O)c3)[C@H](O[C@@H]3O[C@@H](C)[C@H](O)[C@@H](O)[C@H]3O)[C@H]2O)cc1O` [JIONOSIDE D] are 0.17 and 1100 nM.
In the same order, the values of `COc1ccc(CCO[C@@H]2O[C@H](CO)[C@@H](OC(=O)/C=C/c3ccc(O)c(OC)c3)[C@H](O[C@@H]3O[C@@H](C)[C@H](O)[C@@H](O)[C@H]3O)[C@H]2O)cc1O` [MARTYNOSIDE A] are 0.38 and 2420 nM.
For `O=C(O)c1ccc(O)c(O)c1` [PROTOCATECHUIC ACID] the same measures were 0.23 and 2560 nM.
For `O=c1c(O)c(-c2ccc(O)c(O)c2)oc2cc(O)cc(O)c12` [QUERCETIN], in test [1], the Ratio turned out to be 0.09. The EC50 in test [2] was 1000 nM.
